In ChEMBL document CHEMBL1143659, “Discovery of a rhodanine class of compounds as inhibitors of Plasmodium falciparum enoyl-acyl carrier protein reductase” (J Med Chem, 2007):
≈ marks a conversion by molar mass, not a printed value. Calls of active or inactive are those of the source. The calls are words filed in the database; no cut-off is given here.

Tests used:
[1] = molecular target: T1, Enoyl-acyl-carrier protein reductase (Plasmodium falciparum, UniProt Q965D5); experiment: Inhibition of Plasmodium falciparum recombinant enoyl ACP reductase expressed in BL21 (DE3) cells with respect to NADH; format: cell-based
T1 sequence (Q965D5 whole entry): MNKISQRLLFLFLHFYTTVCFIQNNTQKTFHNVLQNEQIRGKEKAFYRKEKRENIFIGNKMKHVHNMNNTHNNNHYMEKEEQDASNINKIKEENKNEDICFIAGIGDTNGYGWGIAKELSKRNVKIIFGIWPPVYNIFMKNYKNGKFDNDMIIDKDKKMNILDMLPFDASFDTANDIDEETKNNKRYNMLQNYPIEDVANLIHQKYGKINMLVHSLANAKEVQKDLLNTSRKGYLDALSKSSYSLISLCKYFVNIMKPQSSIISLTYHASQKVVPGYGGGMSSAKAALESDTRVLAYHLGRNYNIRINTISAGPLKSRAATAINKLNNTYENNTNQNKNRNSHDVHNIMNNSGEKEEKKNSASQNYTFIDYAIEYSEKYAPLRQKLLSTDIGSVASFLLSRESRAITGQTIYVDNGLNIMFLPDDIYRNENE
How it was run: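 Ki via Dixon plot (x-intercept). NADH fixed at 50 and 100 µM, crotonoyl-CoA 200 µM, 200 nM enzyme; inhibitor varied from 1 nM up to its IC50. A340 NADH-consumption assay at 25 °C, pH 7.5; mean of three sets.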

[2] = molecular target: T1, Enoyl-acyl-carrier protein reductase; experiment: (§1) Inhibition of Plasmodium falciparum recombinant enoyl ACP reductase expressed in BL21 (DE3) cells; format: biochemical
How it was run: (§2)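 His-tagged enzyme from E. coli, Ni-NTA purified. Assay at 25 °C in 150 mM Tris-NaCl pH 7.5, 200 µM crotonoyl-CoA, 100 µM NADH, 200 nM enzyme, 1% DMSO; NADH oxidation followed as A340 decrease. Percent inhibition from residual activity across serial inhibitor dilutions; IC50 by nonlinear regression vs log concentration; mean of three sets.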

[3] = molecular target: T1, Enoyl-acyl-carrier protein reductase; experiment: Inhibition of Plasmodium falciparum recombinant enoyl ACP reductase expressed in BL21 (DE3) cells with respect to crotonyl CoA; format: cell-based
How it was run: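 Ki via Dixon plot (x-intercept). Crotonoyl-CoA fixed at 100 and 200 µM, NADH 100 µM; inhibitor varied from 1 nM up to its IC50. Spectrophotometric NADH oxidation at 340 nm, 25 °C, Tris-NaCl pH 7.5; mean of three sets.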

[4] = molecular target: T2, Enoyl-acyl-carrier protein reductase (Plasmodium falciparum) (UniProt Q965D5); experiment: as §1; format: biochemical; how it was run: as §2
T2 sequence (whole entry): T1 sequence (Q965D5 whole entry)

Plasmodium falciparum = experiment: Growth inhibition of chloroquine-sensitive Plasmodium falciparum FCK2 in human erythrocytes after 96 hrs; format: functional, organism-based; details: FCK2, 96 h
How it was run: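 Synchronized early-trophozoite cultures (1-2% parasitemia, 2% hematocrit) in RPMI 1640 with 10% human serum, 0.225% bicarbonate, gentamycin; inhibitor in Me2SO (final ≤0.05%), added up to fourth day. Parasitemia scored by Giemsa-stained microscopy at 48 and 96 h against solvent control. IC50 by nonlinear regression of relative percent parasitemia vs log concentration; three independent experiments.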

Structure (SMILES) | IC50 [2] [µM] | other results
O=C1NC(=S)S/C1=C\c1ccc(-c2ccc(Cl)c(Cl)c2)o1 | 0.98 | Ki [1]: 0.63 µM; Ki [3]: 0.51 µM
CCN1C(=O)/C(=C/c2ccc(N(CC)CC)cc2O)SC1=S | > 100 | –
CCN(CC)c1ccc(N2C(=O)/C(=C/c3ccc(OC)cc3)SC2=S)cc1 | > 100 | –
O=C1/C(=C/c2ccc(Cl)cc2Cl)SC(=S)N1c1ccc(O)cc1 | 25 | –
O=C1/C(=C/c2cccc(O)c2)SC(=S)N1c1ccc(F)cc1 | > 100 | –
Cc1ccc(-c2ccc(/C=C3\SC(=S)NC3=O)o2)cc1Cl | 28.5 | –
O=C1NC(=S)S/C1=C\c1ccc(-c2cc(Cl)cc(Cl)c2)o1 | 6.1 | Ki [1]: 5.5 µM; Ki [3]: 4.1 µM
CN(C)c1ccc(/C=C2\SC(=S)N(c3ccc(O)cc3)C2=O)cc1 | 0.87 | –
CN1C(=O)/C(=C/c2ccc(-c3ccc(Cl)cc3Cl)o2)SC1=S | 0.87 | Activity [4]: inactive
O=C1/C(=C/c2ccc(-c3cccc(Cl)c3)o2)SC(=S)N1c1cccc(Cl)c1 | > 100 | –
O=C1NC(=S)S/C1=C\c1ccc(-c2ccccc2Cl)o1 | 35 | –
COc1ccc(N2C(=O)/C(=C/c3ccc(C(C)C)cc3)SC2=S)cc1 | > 100 | –
O=C1/C(=C/c2ccc(O)c(O)c2)SC(=S)N1c1ccccc1 | 0.035 | Ki [1]: 0.032 µM; Ki [3]: 0.0042 µM; IC50 (Plasmodium falciparum): 0.75 µM; MIC (Plasmodium falciparum): 2.5 µM (≈ 0.824 µg/mL)
COC(=O)CCCCCN1C(=O)/C(=C/c2ccc(Cl)cc2)SC1=S | > 100 | –
O=C1NC(=S)S/C1=C\c1ccc(-c2cccc(Cl)c2Cl)o1 | 0.87 | Ki [1]: 0.56 µM; Ki [3]: 0.48 µM
Oc1cc(Cl)ccc1Oc1ccc(Cl)cc1Cl [TRICLOSAN] | 0.066 | Ki [3]: 0.66 µM
CCCCCCOc1ccc(/C=C2\SC(=S)N(CCCCCC(=O)O)C2=O)cc1OC | 7 | Ki [1]: 7.3 µM; Ki [3]: 6.6 µM
O=C1NC(=S)S/C1=C\c1ccc(-c2cccc(Cl)c2)o1 | 1.7 | Ki [1]: 1.05 µM; Ki [3]: 0.88 µM
COc1ccc(/C=C2\SC(=S)N(c3ccc(O)cc3)C2=O)cc1 | 10 | Ki [1]: 9.1 µM; Ki [3]: 8.7 µM
CN1C(=O)/C(=C/c2ccc(-c3cc(Cl)cc(Cl)c3)o2)SC1=S | 0.87 | –

Structure (SMILES) | IC50 [2] [µM] | other results
O=C(O)c1cccc(-c2ccc(/C=C3\SC(=S)N(c4cccc(C(F)(F)F)c4)C3=O)o2)c1 | 20 | –
CCc1ccc(/C=C2\SC(=S)N(CCCCCC(=O)OC)C2=O)cc1 | > 100 | –
Cc1ccc(-c2ccc(/C=C3\SC(=S)N(C)C3=O)o2)cc1Cl | 0.87 | –
CCc1nnc(NS(=O)(=O)c2ccc(N3C(=O)c4c(Cl)c(Cl)c(Cl)c(Cl)c4C3=O)cc2)s1 | 90 | –
COc1ccc(Cl)cc1NC(=O)c1cc(-c2ccc(Cl)s2)nc2ccccc12 | 60 | –
COc1cc(/C=C2\SC(=S)N(CCCCCC(=O)O)C2=O)ccc1OCc1ccc(Cl)cc1 | 6.5 | Ki [1]: 5.4 µM; Ki [3]: 5.1 µM
COc1ccc(N2C(=O)/C(=C/c3ccc(OC)c4ccccc34)SC2=S)cc1 | 0.87 | –
O=C1c2c(Cl)c(Cl)c(Cl)c(Cl)c2C(=O)N1c1ccc2[nH]c(/C=C/c3ccc(Cl)cc3)nc2c1 | 70 | –
COc1ccc(-c2cc(C(=O)Nc3cc(Cl)ccc3O)no2)cc1 | 55 | –
CN(C)CCOC(=O)CCN1C(=O)/C(=C/c2ccc(Cl)cc2Cl)SC1=S | > 100 | –
COc1ccc(N2C(=O)/C(=C/c3ccc(N(C)C)cc3)SC2=S)cc1 | > 100 | –
O=C1NC(=S)S/C1=C\c1ccc(-c2cc(Cl)ccc2Cl)o1 | 6 | Ki [1]: 2.5 µM; Ki [3]: 2 µM
COc1ccc(N2C(=O)/C(=C/c3ccccc3)SC2=S)cc1 | > 100 | –
CCCCOc1ccc(/C=C2\SC(=S)N(CCCCCC(=O)OC)C2=O)cc1 | – | Activity [4]: inactive
O=C(Nc1cc(Cl)ccc1O)c1cc(-c2ccc(Cl)cc2)on1 | 75 | –
Clc1ccc(CNc2nc(SCc3ccc(Cl)cc3)nc3ccccc23)cc1 | 52 | –
COc1ccc(N2C(=O)/C(=C/c3ccc(C=O)cc3)SC2=S)cc1 | 1.5 | Ki [1]: 14.4 µM; Ki [3]: 13.2 µM
COC(=O)CCCCCN1C(=O)/C(=C/c2cc(OC)c(OC)c(OC)c2)SC1=S | – | Activity [4]: inactive
O=C(O)CCCN1C(=O)/C(=C/c2cn(-c3ccccc3)nc2-c2ccc(Cl)cc2)SC1=S | 50 | –
CCCCCOc1ccc(/C=C2\SC(=S)N(CCCCCC(=O)O)C2=O)cc1OC | > 100 | –

Structure (SMILES) | IC50 [2] [µM] | other results
CCN1C(=O)/C(=C/c2cc(Cl)c(O)c(Cl)c2)SC1=S | > 100 | –
COc1ccc(N2C(=O)/C(=C/c3c4ccccc4cc4ccccc34)SC2=S)cc1 | > 50 | –
COc1cc(/C=C2\SC(=S)N(c3ccc(O)cc3)C2=O)ccc1O | 0.87 | –
CC(C)(C)c1ccc(CS[n+]2cc3ccccc3c(=O)n2Nc2ccc(Cl)nn2)cc1 | 50 | –
CN1C(=O)/C(=C/c2ccc(-c3cccc(Cl)c3)o2)SC1=S | 30.2 | –
CN(C)CCOC(=O)CCCCCN1C(=O)/C(=C/c2ccccc2)SC1=S | > 100 | –
COC(=O)CCCCCN1C(=O)/C(=C/c2cccc(O)c2)SC1=S | > 100 | –
O=C1/C(=C/c2cccc(O)c2)SC(=S)N1c1ccccc1 | > 100 | –
O=C(NC1CCCc2ccccc21)c1cc(Sc2cccc(Cl)c2)nc2ccccc12 (stereo not drawn) | 50 | –
CCOc1ccc(N2C(=O)/C(=C/c3cccc4ccccc34)SC2=S)cc1 | – | Activity [4]: inactive
CC(C)c1ccc(/C=C2\SC(=S)N(CCCCCC(=O)O)C2=O)cc1 | > 100 | –
O=C1/C(=C/c2ccco2)SC(=S)N1c1cccc(F)c1 | > 100 | –
O=C1/C(=C/c2ccc(-c3ccc(Cl)cc3)o2)SC(=S)N1c1cccc(Cl)c1 | > 100 | –
O=C(O)CCCCCN1C(=O)/C(=C/c2c[nH]c3ccccc23)SC1=S | 100 | –
CN1C(=O)/C(=C/c2ccc(-c3ccc(Cl)c(Cl)c3)o2)SC1=S | > 100 | –
O=C(NCCN1CCCc2ccccc21)c1cc(-c2ccc(Cl)s2)nc2ccccc12 | 60 | –
COc1ccc(/C=C2\SC(=S)N(c3ccc(OC)cc3)C2=O)cc1 | > 100 | –
Cc1cc(/C=C2\SC(=S)N(CCCCCC(=O)O)C2=O)ccc1OCc1ccccc1 | > 100 | –
CCCOc1ccc(/C=C2\SC(=S)N(CCCCCC(=O)O)C2=O)cc1OC | 45 | –
